How the values were obtained:
[1] = 4 mg/kg in mice; cited from earlier work
[2] = system: healthy elderly subjects; experiment: Monitoring of treatment‐emergent adverse events; format: in vivo, human; details: 16 mg oral, single dose; within 24 hours after administration
Method in brief: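 Randomised, double-blind, placebo-controlled trial in healthy subjects aged ≥65 (n=48; 12 active:4 placebo per cohort, placebos pooled). Intranasal test compound 5.5, 11 or 22 mg or 0.9% NaCl b.i.d. for 7 days, 6 h between doses. The 11 mg active subjects later got one open-label oral 16 mg dose of the parent drug. Safety was tracked by TEAEs, nasal examination, vital signs, ECG and safety bloods.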

For COc1ccc2c3c1O[C@H]1C[C@@H](O)C=C[C@@]31CCN(C)C2 [galantamine, reference compound], the “brain‐to‐blood ratio” value [1] is given as 2.1, the “TEAEs within 24 hours: All gastrointestinal disorders” value [2] is given as 8 (66.7) number of subjects (percentage and the “TEAEs within 24 hours: Any events” value [2] is given as 10 (83.3) number of subjects (percentage. The “TEAEs within 24 hours: Diarrhea” value [2] was 1 (8.3) number of subjects (percentage, the “TEAEs within 24 hours: Nausea” value [2] was 5 (41.7) number of subjects (percentage and the “TEAEs within 24 hours: Vomiting” value [2] was 5 (41.7) number of subjects (percentage.
